Activity calls are given as the source filed them. The calls are words filed in the database; no cut-off is given here.
Key:
[1] = Antiproliferative activity against human HCT116 cells assessed as growth inhibition by CCK8 assay; format: functional, cell-based, Epithelial cell
[2] = Antiproliferative activity against human A549 cells assessed as growth inhibition by CCK8 assay; format: functional, cell-based, Epithelial cell
[3] = Antiproliferative activity against human MDA-MB-231 cells assessed as growth inhibition by CCK8 assay; format: functional, cell-based, Epithelial cell
[4] = target: DNA topoisomerase 2-alpha (Homo sapiens) (UniProt P11388); test: Inhibition of TOP2 (unknown origin) assessed as fractured DNA fragments using supercoiled plasmid DNA at 250 uM
Sequence of DNA topoisomerase 2-alpha (Homo sapiens) (P11388 whole entry, the tested form may be a part): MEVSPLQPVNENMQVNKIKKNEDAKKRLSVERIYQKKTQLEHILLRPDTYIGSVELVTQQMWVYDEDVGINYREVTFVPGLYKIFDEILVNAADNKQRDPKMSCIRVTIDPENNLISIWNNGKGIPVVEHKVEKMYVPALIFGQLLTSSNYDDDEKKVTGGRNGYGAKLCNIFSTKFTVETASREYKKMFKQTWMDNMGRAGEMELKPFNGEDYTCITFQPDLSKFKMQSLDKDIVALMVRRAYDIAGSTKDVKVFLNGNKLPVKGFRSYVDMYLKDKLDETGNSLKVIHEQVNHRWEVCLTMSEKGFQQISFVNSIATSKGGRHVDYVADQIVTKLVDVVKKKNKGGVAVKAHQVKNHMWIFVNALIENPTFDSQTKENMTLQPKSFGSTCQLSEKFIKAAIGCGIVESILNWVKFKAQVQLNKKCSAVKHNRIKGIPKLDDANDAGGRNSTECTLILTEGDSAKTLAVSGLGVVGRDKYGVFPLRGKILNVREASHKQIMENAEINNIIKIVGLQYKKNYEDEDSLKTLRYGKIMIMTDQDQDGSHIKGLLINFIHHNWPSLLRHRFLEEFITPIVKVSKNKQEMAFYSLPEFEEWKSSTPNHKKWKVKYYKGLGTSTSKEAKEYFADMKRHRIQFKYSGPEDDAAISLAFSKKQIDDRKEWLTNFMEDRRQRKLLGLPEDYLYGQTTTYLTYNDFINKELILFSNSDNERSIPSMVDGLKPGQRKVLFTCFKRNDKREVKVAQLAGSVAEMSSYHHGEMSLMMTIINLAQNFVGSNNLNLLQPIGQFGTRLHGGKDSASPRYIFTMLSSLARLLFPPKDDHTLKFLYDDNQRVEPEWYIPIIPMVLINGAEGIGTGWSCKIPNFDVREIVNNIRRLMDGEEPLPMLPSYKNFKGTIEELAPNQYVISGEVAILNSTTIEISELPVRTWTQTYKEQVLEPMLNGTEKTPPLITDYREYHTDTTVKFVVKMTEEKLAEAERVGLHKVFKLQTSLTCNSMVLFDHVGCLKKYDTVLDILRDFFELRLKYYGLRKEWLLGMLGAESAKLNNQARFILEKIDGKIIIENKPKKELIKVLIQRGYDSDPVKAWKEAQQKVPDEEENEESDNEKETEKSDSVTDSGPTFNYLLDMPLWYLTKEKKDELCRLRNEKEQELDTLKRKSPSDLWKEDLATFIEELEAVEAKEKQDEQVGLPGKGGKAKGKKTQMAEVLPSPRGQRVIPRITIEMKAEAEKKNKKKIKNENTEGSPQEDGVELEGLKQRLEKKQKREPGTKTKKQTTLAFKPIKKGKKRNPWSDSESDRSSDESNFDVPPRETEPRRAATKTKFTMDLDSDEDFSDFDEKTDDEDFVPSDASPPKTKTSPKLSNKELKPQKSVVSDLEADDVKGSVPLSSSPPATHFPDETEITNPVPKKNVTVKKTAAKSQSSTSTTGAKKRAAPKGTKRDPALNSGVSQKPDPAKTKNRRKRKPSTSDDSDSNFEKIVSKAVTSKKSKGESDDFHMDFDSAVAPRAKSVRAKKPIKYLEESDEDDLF
Outline: (§1)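 Purified Top2 was incubated with DNA and compounds at 250 μM and 100 μM. The read-out was the appearance of fractured DNA fragments, with etoposide as the positive control.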

[5] = target: DNA topoisomerase 2-alpha (Homo sapiens) (UniProt P11388); test: Inhibition of TOP2 (unknown origin) assessed as fractured DNA fragments using supercoiled plasmid DNA at 100 uM relative to etoposide; outline: as §1
[6] = target: DNA topoisomerase 2-alpha (Homo sapiens) (UniProt P11388); test: Inhibition of TOP2 (unknown origin) assessed as fractured DNA fragments using supercoiled plasmid DNA at 50 uM relative to etoposide
[7] = target: T1, DNA topoisomerase 1 (Homo sapiens) (UniProt P11387); test: Inhibition of TOP1 (unknown origin) assessed as decrease in relaxation of supercoiled DNA using supercoiled plasmid DNA at 500 uM relative to camptothecin
T1 sequence (whole entry): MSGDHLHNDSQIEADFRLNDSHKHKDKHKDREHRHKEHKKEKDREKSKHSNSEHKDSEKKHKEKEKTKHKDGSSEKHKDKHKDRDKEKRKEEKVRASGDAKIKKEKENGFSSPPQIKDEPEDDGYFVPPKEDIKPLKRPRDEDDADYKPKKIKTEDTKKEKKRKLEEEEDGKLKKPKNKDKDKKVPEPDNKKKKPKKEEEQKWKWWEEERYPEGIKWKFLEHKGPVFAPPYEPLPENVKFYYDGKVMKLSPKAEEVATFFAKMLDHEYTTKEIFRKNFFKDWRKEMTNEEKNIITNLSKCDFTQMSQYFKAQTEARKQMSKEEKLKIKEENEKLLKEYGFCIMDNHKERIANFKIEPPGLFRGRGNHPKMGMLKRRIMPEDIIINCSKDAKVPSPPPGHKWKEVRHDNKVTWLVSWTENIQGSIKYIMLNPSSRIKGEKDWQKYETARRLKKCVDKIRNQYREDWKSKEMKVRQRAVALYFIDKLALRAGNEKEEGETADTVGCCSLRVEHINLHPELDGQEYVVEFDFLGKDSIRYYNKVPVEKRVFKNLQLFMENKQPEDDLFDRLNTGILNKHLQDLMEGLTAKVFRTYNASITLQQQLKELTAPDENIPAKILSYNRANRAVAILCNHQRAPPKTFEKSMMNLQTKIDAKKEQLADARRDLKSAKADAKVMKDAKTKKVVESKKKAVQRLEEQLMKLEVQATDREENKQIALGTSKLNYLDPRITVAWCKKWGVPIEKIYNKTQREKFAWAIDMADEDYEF
Outline: (§2)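 Top1-mediated relaxation of supercoiled DNA was tested with compounds at 500 μM and 100 μM. Camptothecin served as the positive control.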

[8] = target: T1, DNA topoisomerase 1 (Homo sapiens); test: Inhibition of TOP1 (unknown origin) assessed as decrease in relaxation of supercoiled DNA using supercoiled plasmid DNA at 100 uM relative to camptothecin; outline: as §2
[9] = test system: HCT-116; test: Induction of apoptosis in human HCT116 cells assessed as increase in bax protein expression at 0.03 to 1.5 uM after 24 hrs by Western blot analysis; format: functional, cell-based; conditions: dose 0.03-1.5 µM
Outline: (§3)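 HCT116 cells were exposed to various concentrations for 24 h. Lysates were then probed by western blot for caspase-9, caspase-3, Bcl-2, Bax and cytochrome C.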

[10] = test system: HCT-116; test: Induction of apoptosis in human HCT116 cells assessed as decrease in Bcl-2 protein expression at 0.03 to 1.5 uM after 24 hrs by Western blot analysis; format: functional, cell-based; conditions: dose 0.03-1.5 µM; outline: as §3
[11] = test system: HCT-116; test: Induction of apoptosis in human HCT116 cells assessed as increase in caspase-3 expression after 24 hrs by Western blot analysis; format: functional, cell-based; conditions: dose 0.03-1.5 µM; outline: as §3
[12] = test system: HCT-116; test: Induction of apoptosis in human HCT116 cells assessed as increase in caspase-9 expression after 24 hrs by Western blot analysis; format: functional, cell-based; conditions: dose 0.03-1.5 µM; outline: as §3
[13] = test system: HCT-116; test: Antitumor activity against human HCT116 cells xenografted in nude mice assessed as tumor growth inhibition at 50 mg/kg/day, ip administered bid for 21 days relative to control; format: functional, organism-based; conditions: time 21.0 day
Outline: (§4)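 HCT116 cells were inoculated into nude mice to form xenografts. Dosing was intraperitoneal at 50 mg/kg/day for 21 consecutive days. Evodiamine was given at the same dosage as the comparator. Tumor growth and body weight after implantation were tracked, and data are reported as mean ± SEM.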

[14] = test system: Mus musculus; test: Toxicity in nude mouse xenografted with human HCT116 cells assessed as body weight loss at 50 mg/kg/day, ip administered bid for 21 days; format: functional, organism-based; conditions: Epithelial cell, time 21.0 day; outline: as §4
[15] = test system: HCT-116; test: Induction of apoptosis in human HCT116 cells assessed as increase in cytochrome c expression after 24 hrs by Western blot analysis; format: functional, cell-based; conditions: dose 0.03-1.5 µM; outline: as §3

SMILES | IC50 ([1]; Homo sapiens, Epithelial cell) [µM] | IC50 ([2]; Homo sapiens, Epithelial cell) [µM] | IC50 ([3]; Homo sapiens, Epithelial cell) [µM] | other results
COc1ccc2[nH]c3c(c2c1)CCN(C(=O)c1ccccc1)C3c1ccccc1Cl (stereo unspecified) | 6.73 | 27.2 | > 100 | –
O=C(c1ccccc1)N1CCc2c([nH]c3ccccc23)C1c1ccccc1 (stereo unspecified) | 57.9 | > 100 | 51.2 | –
COc1ccc2[nH]c3c(c2c1)CCN(C(=O)c1ccccc1)C3c1ccc(C)cc1 (stereo unspecified) | 6.45 | 17.4 | 22.2 | –
COc1ccc2[nH]c3c(c2c1)CCN(C(=O)c1ccccc1)C3c1ccc(Br)cc1 (stereo unspecified) | 3.62 | 2.09 | 18.8 | –
COc1ccc2[nH]c3c(c2c1)CCN(C(=O)CCc1ccccc1)C3c1ccc(Cl)c(Cl)c1 (single isomer, unassigned; (-)) | – | – | – | IC50 ([1]; epithelial cell): 17.7 µM; IC50 ([2]; epithelial cell): 16.1 µM; IC50 ([3]; epithelial cell): > 50 µM
COc1cccc(C(=O)N2CCc3c([nH]c4ccc(OC)cc34)C2c2ccccc2)c1 (stereo unspecified) | 5.13 | 12 | 3.01 | –
COc1ccc2[nH]c3c(c2c1)CCN(C(=O)c1ccccc1)C3c1ccccc1 (stereo unspecified) | 2.53 | 5.29 | 1.48 | –
COc1ccc2[nH]c3c(c2c1)CCN(C(=O)c1ccc(F)cc1)C3c1ccccc1 (stereo unspecified) | 1.73 | 12.7 | 1.24 | –
COc1ccc2[nH]c3c(c2c1)CCN(C(=O)c1ccccc1)C3c1ccc(F)c(F)c1 (stereo unspecified) | 2.65 | 30.2 | 31 | –
O=C(c1cccc(F)c1)N1CCc2c([nH]c3ccccc23)C1c1ccccc1 (stereo unspecified) | 32.5 | > 100 | 57.6 | –
COc1ccc2[nH]c3c(c2c1)CCN(C(=O)c1cccc(F)c1)C3c1ccccc1 (stereo unspecified) | 4.8 | 9.27 | 3.28 | –
CN1c2ccccc2C(=O)N2CCc3c([nH]c4ccccc34)[C@H]21 | 19.6 | > 100 | 49 | –
COc1ccc2[nH]c3c(c2c1)CCN(C(=O)CCc1ccccc1)C3c1ccc(Cl)c(Cl)c1 (single isomer, unassigned; (+)) | – | – | – | IC50 ([1]; epithelial cell): 0.13 µM; IC50 ([2]; epithelial cell): 0.65 µM; IC50 ([3]; epithelial cell): 0.042 µM
COc1ccc2[nH]c3c(c2c1)CCN(C(=O)c1ccccc1)C3c1cccc(Br)c1 (stereo unspecified) | 3.24 | 11.9 | 40.8 | –
COc1cc([C@@H]2c3cc4c(cc3[C@@H](O[C@@H]3O[C@@H]5CO[C@@H](C)O[C@H]5[C@H](O)[C@H]3O)[C@H]3COC(=O)[C@H]23)OCO4)cc(OC)c1O | – | – | – | inhibition [4]: Active; inhibition [5]: Active; inhibition [6]: Active
CC[C@@]1(O)C(=O)OCc2c1cc1n(c2=O)Cc2cc3ccccc3nc2-1 [CAMPTOTHECIN] | 0.01 | 0.045 | 0.075 | –

SMILES | IC50 ([1]; Homo sapiens, Epithelial cell) [µM] | IC50 ([2]; Homo sapiens, Epithelial cell) [µM] | IC50 ([3]; Homo sapiens, Epithelial cell) [µM] | other results
O=C(c1ccccc1)N1CCc2c([nH]c3ccc(O)cc23)C1c1ccccc1 (stereo unspecified) | 20.9 | 19.3 | > 100 | –
COc1ccc2[nH]c3c(c2c1)CCN(C(=O)c1ccc([N+](=O)[O-])cc1)C3c1ccccc1 (stereo unspecified) | 58.1 | 25.5 | 6.18 | –
COc1ccc2[nH]c3c(c2c1)CCN(C(=O)CCc1ccccc1)C3c1ccc(Cl)c(Cl)c1 (stereo in doubt; 45) | – | – | – | inhibition [7]: Active; inhibition [8]: Active; inhibition [4]: Active; inhibition [5]: Active; inhibition [6]: Active; Activity [9]: Active; Activity [10]: Active; Activity [11]: Active; Activity [12]: Active; Activity [13]: Active; Activity [14]: Active; Activity [15]: Dose-Dependent Effect
CC(C)C1c2[nH]c3ccccc3c2CCN1C(=O)c1ccccc1 (stereo unspecified) | > 100 | > 100 | > 100 | –
O=C(c1ccccc1)N1CCc2c([nH]c3ccccc23)C1 | 21.4 | > 100 | 45.4 | –
COc1ccc2[nH]c3c(c2c1)CCN(C(=O)c1ccc(Cl)cc1)C3c1ccccc1 (stereo unspecified) | 5.56 | 2.15 | 1.11 | –
COc1ccc2[nH]c3c(c2c1)CCN(C(=O)c1ccc(F)cc1)C3c1ccc(Cl)c(Cl)c1 (stereo unspecified) | 0.49 | 14.1 | 0.29 | inhibition [7]: Active; inhibition [8]: Active; inhibition [4]: Active; inhibition [5]: Active; inhibition [6]: Active
COc1ccc2[nH]c3c(c2c1)CCN(C(=O)CCc1ccccc1F)C3c1ccccc1 (stereo unspecified) | 7.76 | 2.45 | 0.27 | –
COc1ccc(C(=O)N2CCc3c([nH]c4ccc(OC)cc34)C2c2ccc(Cl)c(Cl)c2)cc1 (stereo unspecified) | 4.28 | 44.6 | 1.08 | –
COc1ccc2[nH]c3c(c2c1)CCN(C(=O)c1ccccc1)C3c1ccc(Cl)c(Cl)c1 (stereo unspecified) | 0.54 | 1.66 | 0.59 | inhibition [7]: Active; inhibition [8]: Active; inhibition [4]: Active; inhibition [5]: Active; inhibition [6]: Active
COc1ccc2[nH]c3c(c2c1)CCN(C(=O)CCc1ccc(F)cc1)C3c1ccccc1 (stereo unspecified) | 0.72 | 3.8 | 0.34 | inhibition [7]: Active; inhibition [4]: Active; inhibition [5]: Active; inhibition [6]: Active
COc1cccc(C(=O)N2CCc3c([nH]c4ccc(OC)cc34)C2c2ccc(Cl)c(Cl)c2)c1 (stereo unspecified) | 1.97 | 13.6 | 0.68 | –
COc1ccc2[nH]c3c(c2c1)CCN(C(=O)CCc1ccccc1)C3c1ccccc1 (stereo unspecified) | 0.36 | 7.91 | 0.57 | inhibition [7]: Active; inhibition [8]: Active; inhibition [4]: Active; inhibition [5]: Active; inhibition [6]: Active
COc1ccc(C(=O)N2CCc3c([nH]c4ccc(OC)cc34)C2c2ccccc2)cc1 (stereo unspecified) | 6.14 | 11.8 | 2.81 | –
COc1ccc2[nH]c3c(c2c1)CCN(C(=O)c1ccccc1F)C3c1ccccc1 (stereo unspecified) | 6.18 | 18.7 | 62.4 | –

From ChEMBL document CHEMBL4813998, “Structural simplification of evodiamine: Discovery of novel tetrahydro-β-carboline derivatives as potent antitumor agents” (Bioorg Med Chem Lett, 2021)
